This passage reports IC50 and Activity results from ChEMBL document CHEMBL1833907, “Triterpenoid constituents from the roots of Paeonia rockii ssp. rockii” (J Nat Prod, 2011).

What all share (assay type): functional, cell-based
The subject of test [1] is M14. In words: Cytotoxicity against human M14 cells after 48 hrs by MTT assay. The following applies: M14, 48 h. The method, boiled down: (§1)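 M-14 melanoma cells grown in DMEM with 2 mM L-glutamine, 10% heat-inactivated FBS and 1% penicillin/streptomycin, used for at most 10 passages. Cells were seeded at 3 × 10^3 per well, given serial dilutions (1–50 μM) and incubated 48 h at 37 °C in humidified 5% CO2. Viability was read by MTT at 620 nm.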
In general terms: Formazan colour is commonly taken as a measure of viable cells.

In test [2] the test system is M14. In words: Cytotoxicity against human M14 cells at 1 to 50 uM after 48 hrs by MTT assay. In outline:
as §1

Test [3] concerns M14. Kind of test: Induction of apoptosis in human M14 cells assessed as activation of caspase-3 at 50 uM after 8 to 24 hrs by Western blot analysis.
Test [4] concerns M14. Kind of test: Induction of apoptosis in human M14 cells assessed as activation of caspase-3 at 50 uM after 24 hrs by Western blot analysis presence of polycaspase inhibitor z-VAD-fmk. For orientation: Immunoblotting shows a protein as a band on a membrane.
For test [5], the system named is M14. Kind of test: Induction of apoptosis in human M14 cells assessed as increase in hypodiploid cells after 24 hrs using propidium iodide staining by flow cytometry. In outline: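 M-14 melanoma cells (DMEM, 2 mM L-glutamine, 10% heat-inactivated FBS, 1% penicillin/streptomycin, 37 °C, humidified 5% CO2, ≤10 passages) incubated 24 h with serial dilutions of compounds (1–50 μM). Nuclei stained with propidium iodide and analysed by flow cytometry. Apoptosis is taken as the percentage of hypodiploid nuclei versus untreated control. Three experiments, each in triplicate, means ± SEM.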
On the technique in general: A flow cytometer gives signals particle by particle.

Test [6] deals with M14. Kind of test: Induction of apoptosis in human M14 cells assessed as increase in hypodiploid cells up to 25 uM after 24 hrs using propidium iodide staining by flow cytometry. The method, boiled down:
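M-14 cells were treated with 1–50 μM for 24 h, then collected and stained with propidium iodide. The percentage of hypodiploid (apoptotic) nuclei was measured by flow cytometry against untreated controls. Values are means ± SEM of three experiments run in triplicate.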

Calls of active or inactive are those of the source. The rule behind the calls is not given here.

Broadly, the IC50 is the concentration that gives 50% inhibition.

As to `C=C(C)[C@@H]1CC[C@]2(C(=O)O)CC[C@]3(C)[C@H](CC[C@@H]4[C@@]5(C)CC[C@H](O)[C@@](C)(CO)[C@@H]5CC[C@]43C)[C@@H]12`, in test [1], the IC50 amounted to 50 µM.
As for `C=C1CC[C@@]23CC[C@]4(C)[C@@](OC2=O)([C@@H]3C1)[C@H]1O[C@H]1[C@@H]1[C@@]2(C)CC[C@H](O)[C@@](O)(CO)[C@@H]2CC[C@]14C`, in test [2], the outcome was inactive.
Regarding `C=C1CC[C@]2(C(=O)O)CC[C@]3(C)C(=CC[C@@H]4[C@@]5(C)CC[C@H](O)C(C)(C)[C@@H]5CC[C@]43C)[C@@H]2C1`, the outcome in test [2] was inactive.
As to `C=C1CC[C@]2(C(=O)O)CC[C@]3(C)C(=CC[C@@H]4[C@@]5(C)CC[C@H](O)[C@](C)(O)[C@@H]5CC[C@]43C)[C@@H]2C1`, the result in test [2] was inactive.
Turning to `CC1(C)[C@@H](O)CC[C@]2(C)[C@H]3C=CC4=C(O)C(=O)C(=O)[C@@]4(C)[C@]3(C)CC[C@@H]12`, the outcome in test [2] was inactive.
`COc1ccc(C(C)=O)c(O)c1`: the result in test [2] was inactive.
For `C[C@@]12CC(=O)[C@H]3C[C@]1(O)O[C@H](O2)[C@@H]3COC(=O)c1ccccc1`, the result in test [2] was inactive.
As to `C[C@@]12C[C@@]3(O)O[C@@H](O1)[C@]1(COC(=O)c4ccccc4)[C@@H]3C[C@]12O[C@@H]1O[C@H](COC(=O)c2ccccc2)[C@@H](O)[C@H](O)[C@H]1O`, the outcome in test [2] was inactive.
Still for that read-out and setting: under `O=C(O)c1ccccc1` stands “inactive”.
In test [1], `C=C(C)[C@@H]1CC[C@]2(C(=O)O)CC[C@]3(C)[C@H](CC[C@@H]4[C@@]5(C)CC[C@H](O)C(C)(C)[C@@H]5CC[C@]43C)[C@@H]12` [BETULINIC ACID] yielded a half-maximal inhibitory concentration (IC50) of 50 µM. Also, the result in test [3] was Active. Also, the result in test [4] was inactive. For the same compound, in test [5], the Activity result was “Dose-dependent effect”.
As to `CC1(C)CC[C@]2(C(=O)O)CC[C@]3(C)C(=CC[C@@H]4[C@@]5(C)CC[C@H](O)[C@@](C)(CO)[C@@H]5CC[C@]43C)[C@@H]2C1` [HEDERAGENIN], the 50% inhibitory concentration (IC50) in test [1] stood at 58 µM. Moreover, the result in test [3] and in test [6] was Active. In addition, the result in test [4] was inactive.
Compound `COc1cc2c(cc1O)[C@H](CO)[C@H](c1ccc(CCCO)c(OC)c1)O2` [LAWSONICIN] registered an IC50 in test [1] of 100 µM.
The compound `CC1(C)CC[C@]2(C(=O)O)CC[C@]3(C)C(=CC[C@@H]4[C@@]5(C)CC[C@H](O)C(C)(C)[C@@H]5CC[C@]43C)[C@@H]2C1` [OLEANOLIC_ACID] yielded an IC50 in test [1] of 82 µM. The outcome in test [3] and in test [6] was Active. Moreover, the result in test [4] was inactive.
